Laboratory results reported in ChEMBL document CHEMBL3826889, “Symmetrical bis-tertiary amines as novel CXCR4 inhibitors” (2016).

Experiments:
[1] = target: C-X-C chemokine receptor type 4 (Homo sapiens) (UniProt P61073); experiment: Displacement of biotinylated TN14003 from CXCR4 CXCL12 binding domain in human MDA-MB-231 cells preincubated for 10 mins followed by biotinylated TN14003 addition measured after 30 mins using streptavidin-conjugated rhodamine by fluorescence microscopic analysis; format: cell-based
Procedure, shortened: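 MDA-MB-231 cells, 2 × 10^4 per well, seeded 2 days prior. Compound at 1, 10, 100 or 1000 nM for 10 min at room temperature, then fixed in 4% ice-cold paraformaldehyde and rehydrated in PBS. Then 0.05 μg/mL biotinylated TN14003 for 30 min at RT, PBS washes, streptavidin-rhodamine (1:150) for 30 min at RT. Fluorescence microscopy. EC = lowest concentration giving significant fluorescence reduction vs control; semi-quantitative.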

MDA-MB-231 = experiment: Inhibition of […]-induced invasion of human MDA-MB-231 cells at 100 nM after 22 hrs by hematoxylin/eosin-staining based matrigel assay; format: functional; settings: MDA-MB-231, 22 h
Procedure, shortened: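 Invasion chambers with Matrigel-coated 8 μm pore support. MDA-MB-231 cells treated with compound at 100 nM before seeding in the top chamber; CXCL12α at 200 ng/mL in the bottom chamber as chemoattractant. Incubation 22 h, humidified. Non-invading cells swabbed off; invaded cells fixed in methanol and H&E-stained, then counted to give percent invasion.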

Mus musculus = experiment: Antiinflammatory activity against carrageenan-induced paw edema in C57BL/6J mouse assessed as inhibition of edema volume at 300 ug/kg, ip daily administered 30 mins post carrageenan-challenge measured post 2 hrs of last injection; format: functional
Procedure, shortened: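 Acute paw inflammation in female C57BL/6J mice: 50 μL λ-carrageenan (1% w/v in saline) injected s.c. into one hind paw, saline into the contralateral paw. Dosing i.p. daily from 30 min after challenge, in 10% DMSO / 90% of 45% (2-hydroxypropyl)-β-cyclodextrin in PBS; vehicle controls. Sacrifice at 74 h post-challenge, 2 h after last dose. Paw thickness by caliper; edema = injected minus contralateral. Suppression % vs vehicle group; 5 mice/group.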

Sequence of C-X-C chemokine receptor type 4 (Homo sapiens) (P61073 whole entry, the tested form may be a part): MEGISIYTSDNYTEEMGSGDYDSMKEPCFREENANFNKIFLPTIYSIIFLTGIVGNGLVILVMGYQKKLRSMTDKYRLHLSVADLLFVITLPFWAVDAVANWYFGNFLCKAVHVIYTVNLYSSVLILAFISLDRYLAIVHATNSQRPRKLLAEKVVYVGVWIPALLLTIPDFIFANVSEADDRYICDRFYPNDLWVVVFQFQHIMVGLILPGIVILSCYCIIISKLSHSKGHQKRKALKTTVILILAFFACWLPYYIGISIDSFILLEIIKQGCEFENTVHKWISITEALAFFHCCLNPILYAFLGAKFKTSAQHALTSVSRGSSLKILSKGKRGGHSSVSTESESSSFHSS

SMILES: c1cc(CN2CCCC2)ccc1CN1CCCC1
- EC [1]: 1000 nM

SMILES: CN(Cc1ccncc1)Cc1ccc(CN(C)Cc2ccncc2)cc1
- EC [1]: > 1000 nM

SMILES: CN(Cc1ccc(CN(C)Cc2ccccc2Cl)cc1)Cc1ccccc1Cl
- EC [1]: > 1000 nM

SMILES: COc1cccc(CN(C)Cc2ccc(CN(C)Cc3cccc(OC)c3)cc2)c1
- EC [1]: 10 nM
- inhibition at 0.1 µM (MDA-MB-231): < 50%

SMILES: CN(Cc1ccc(CN(C)Cc2cccnc2)cc1)Cc1cccnc1
- EC [1]: > 1000 nM

SMILES: CN(Cc1ccc(CN(C)Cc2cccc(Cl)c2)cc1)Cc1cccc(Cl)c1
- EC [1]: 1000 nM

SMILES: c1cc(CN2CCCNCCNCCCNCC2)ccc1CN1CCCNCCNCCCNCC1 [PLERIXAFOR]
- EC [1]: 1000 nM
- inhibition at 0.1 µM (MDA-MB-231): 62%

SMILES: CN(Cc1ccc(CN(C)Cc2cccc(F)c2)cc1)Cc1cccc(F)c1
- EC [1]: > 1000 nM

SMILES: CN(Cc1ccc(CN(C)Cc2ccccn2)cc1)Cc1ccccn1
- EC [1]: > 1000 nM

SMILES: N=C(N)NCCC[C@@H]1NC(=O)[C@H](Cc2ccc(O)cc2)NC(=O)[C@H]2CCCN2C(=O)[C@@H](CCCCN)NC(=O)[C@@H](CCCCN)NC(=O)[C@H](CCCNC(=N)N)NC(=O)[C@H](Cc2ccc(O)cc2)NC(=O)[C@H](NC(=O)[C@@H](Cc2ccc3ccccc3c2)NC(=O)[C@H](CCCNC(=N)N)NC(=O)[C@@H](CCCNC(=N)N)NC(=O)c2ccc(F)cc2)CSSC[C@H](C(=O)N[C@H](CCCNC(=N)N)C(N)=O)NC(=O)[C@@H](CCCNC(N)=O)NC1=O (stereo in doubt)
- inhibition in vivo at 0.3 mg/kg (Mus musculus): 48%

SMILES: CN(Cc1ccc(CN(C)c2ccccc2)cc1)c1ccccc1
- EC [1]: 1000 nM

SMILES: CN(Cc1ccc(F)cc1)Cc1ccc(CN(C)Cc2ccc(F)cc2)cc1
- EC [1]: > 1000 nM

SMILES: c1cc(CN2CCOCC2)ccc1CN1CCOCC1
- EC [1]: > 1000 nM

SMILES: c1cc(CN2CCCCC2)ccc1CN1CCCCC1
- EC [1]: 10 nM
- inhibition at 0.1 µM (MDA-MB-231): < 50%

SMILES: CCN(Cc1ccccc1)Cc1ccc(CN(CC)Cc2ccccc2)cc1
- EC [1]: 1000 nM

SMILES: c1ccc(CN(Cc2ccc(CN(Cc3ccccc3)CC3CC3)cc2)CC2CC2)cc1
- EC [1]: 1000 nM

SMILES: CN(Cc1ccc(CN(C)Cc2ccccc2F)cc1)Cc1ccccc1F
- EC [1]: > 1000 nM

SMILES: CN(Cc1ccc(CN(C)c2ccc(F)cc2)cc1)c1ccc(F)cc1
- EC [1]: 100 nM
- inhibition at 0.1 µM (MDA-MB-231): 66.4%
